Data: ChEMBL document CHEMBL5715953, “A Potent, Selective, and Cell-Active Inhibitor of Human Type I Protein Arginine Methyltransferases” (ACS Chem Biol, 2016)
pIC50, pKi: −log10 of the molar value. One block for each molecule: values may come before it. The source made the active and inactive calls. No cut-off for these calls is given here.

Experiments:
[1] = target: T1, Protein arginine N-methyltransferase 1 (Homo sapiens, UniProt Q99873); experiment: Inhibition of human PRMT1 using (3H) methylated biotin labelled peptide as substrate in presence of 3H-SAM by scintillation proximity assay
[2] = target: T2, Protein arginine N-methyltransferase 3 (Homo sapiens, UniProt O60678); experiment: Inhibition of human PRMT3 using (3H) methylated biotin labelled peptide as substrate in presence of 3H-SAM by scintillation proximity assay
[3] = target: T3, Protein arginine N-methyltransferase 6 (Homo sapiens, UniProt Q96LA8); experiment: Inhibition of human PRMT6 using (3H) methylated biotin labelled peptide as substrate in presence of 3H-SAM by scintillation proximity assay
[4] = target: T4, Histone-arginine methyltransferase CARM1 (Homo sapiens, UniProt Q86X55); experiment: (§1) Inhibition of human PRMT4 using (3H) methylated biotin labelled peptide as substrate in presence of 3H-SAM by scintillation proximity assay
T4 sequence (Q86X55 whole entry): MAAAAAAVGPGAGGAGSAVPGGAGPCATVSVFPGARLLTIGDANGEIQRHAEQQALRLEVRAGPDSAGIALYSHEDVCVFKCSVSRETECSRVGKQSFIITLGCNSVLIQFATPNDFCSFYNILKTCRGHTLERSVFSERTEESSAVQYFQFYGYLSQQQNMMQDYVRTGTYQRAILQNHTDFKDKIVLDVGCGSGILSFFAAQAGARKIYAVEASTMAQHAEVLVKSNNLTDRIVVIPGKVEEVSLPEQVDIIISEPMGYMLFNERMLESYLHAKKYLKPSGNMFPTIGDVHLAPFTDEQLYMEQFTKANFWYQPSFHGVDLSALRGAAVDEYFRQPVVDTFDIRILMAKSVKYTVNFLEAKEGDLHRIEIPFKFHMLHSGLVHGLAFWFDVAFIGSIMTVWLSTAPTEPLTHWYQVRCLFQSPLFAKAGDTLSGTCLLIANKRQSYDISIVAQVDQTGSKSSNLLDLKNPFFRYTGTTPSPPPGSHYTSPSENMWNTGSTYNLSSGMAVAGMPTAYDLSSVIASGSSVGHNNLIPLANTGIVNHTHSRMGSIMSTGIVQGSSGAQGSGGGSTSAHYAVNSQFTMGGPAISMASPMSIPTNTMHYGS
In short: (§2)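 Scintillation proximity assay: 3H-SAM as methyl donor, with non-tritiated SAM added when needed. The 3H-methylated biotinylated peptide is captured on streptavidin/scintillant-coated plates and read as counts per minute. IC50 comes from compound titration under balanced conditions, with substrate and cofactor at their Km values. Run in triplicate, mean ± SD. Ki is derived from IC50.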

[5] = target: T5, Protein arginine N-methyltransferase 8 (Homo sapiens, UniProt Q9NR22); experiment: Binding affinity to human PRMT8 assessed as inhibition constant using (3H) methylated biotin labelled peptide as substrate in presence of 3H-SAM by scintillation proximity assay
In short: as §2, with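 “IC50. A lower enzyme level (5 nM) is used for some potent compounds.” for “IC50.”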
Target sequence in this assay (Q9NR22 whole entry): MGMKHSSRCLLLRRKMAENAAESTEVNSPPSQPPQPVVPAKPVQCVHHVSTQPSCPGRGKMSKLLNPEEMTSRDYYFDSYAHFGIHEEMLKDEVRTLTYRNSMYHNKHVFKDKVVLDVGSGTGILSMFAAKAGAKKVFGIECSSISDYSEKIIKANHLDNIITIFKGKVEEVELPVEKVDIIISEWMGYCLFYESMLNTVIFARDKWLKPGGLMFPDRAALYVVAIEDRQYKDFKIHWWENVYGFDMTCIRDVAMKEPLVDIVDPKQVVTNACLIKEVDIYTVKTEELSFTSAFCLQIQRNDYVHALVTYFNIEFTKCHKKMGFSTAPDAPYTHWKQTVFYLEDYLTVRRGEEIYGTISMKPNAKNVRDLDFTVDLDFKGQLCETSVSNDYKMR

[6] = target: T5, Protein arginine N-methyltransferase 8; experiment: Inhibition of human PRMT8 using (3H) methylated biotin labelled peptide as substrate in presence of 3H-SAM by scintillation proximity assay
In short: as §2, with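 “IC50. A lower enzyme level (5 nM) is used for some potent compounds.” for “IC50.”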

[7] = target: T6, Protein arginine N-methyltransferase 9 (Homo sapiens) (UniProt Q6P2P2); experiment: Inhibition of human PRMT9 using (3H) methylated biotin labelled peptide as substrate in presence of 3H-SAM by scintillation proximity assay
T6 sequence (whole entry): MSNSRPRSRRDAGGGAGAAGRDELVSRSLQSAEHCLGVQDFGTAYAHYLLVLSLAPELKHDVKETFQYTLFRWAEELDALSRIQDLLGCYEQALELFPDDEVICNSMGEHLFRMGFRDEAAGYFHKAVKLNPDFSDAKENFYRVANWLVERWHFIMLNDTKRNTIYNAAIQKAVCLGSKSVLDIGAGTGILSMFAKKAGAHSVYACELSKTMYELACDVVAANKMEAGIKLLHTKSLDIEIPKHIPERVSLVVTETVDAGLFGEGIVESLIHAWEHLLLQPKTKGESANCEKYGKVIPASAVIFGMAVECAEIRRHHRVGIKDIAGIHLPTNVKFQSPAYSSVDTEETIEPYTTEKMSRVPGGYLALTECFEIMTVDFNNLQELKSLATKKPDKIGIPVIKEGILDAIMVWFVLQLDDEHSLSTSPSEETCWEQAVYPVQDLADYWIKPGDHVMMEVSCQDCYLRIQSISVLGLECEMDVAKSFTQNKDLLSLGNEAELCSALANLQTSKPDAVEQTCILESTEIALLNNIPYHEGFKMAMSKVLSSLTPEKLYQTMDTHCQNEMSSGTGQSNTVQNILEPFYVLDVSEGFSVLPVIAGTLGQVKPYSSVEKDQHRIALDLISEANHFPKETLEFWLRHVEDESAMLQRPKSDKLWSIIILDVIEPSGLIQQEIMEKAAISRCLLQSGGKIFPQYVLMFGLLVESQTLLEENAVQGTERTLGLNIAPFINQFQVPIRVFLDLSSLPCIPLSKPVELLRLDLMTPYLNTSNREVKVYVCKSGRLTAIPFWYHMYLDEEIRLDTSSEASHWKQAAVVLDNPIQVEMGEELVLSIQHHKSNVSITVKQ
In short: as §2, with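 “IC50. A lower enzyme level (5 nM) is used for some potent compounds.” for “IC50.”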

[8] = target: Protein arginine N-methyltransferase 5 (Homo sapiens) (UniProt O14744); experiment: Inhibition of human PRMT5 using (3H) methylated biotin labelled peptide as substrate in presence of 3H-SAM by scintillation proximity assay
In short: as §2, with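 “IC50. A lower enzyme level (5 nM) is used for some potent compounds.” for “IC50.”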

[9] = target: T1, Protein arginine N-methyltransferase 1; experiment: Binding affinity to human PRMT1 assessed as inhibition constant using (3H) methylated biotin labelled peptide as substrate in presence of 3H-SAM by scintillation proximity assay
Target sequence in this assay (Q99873 whole entry): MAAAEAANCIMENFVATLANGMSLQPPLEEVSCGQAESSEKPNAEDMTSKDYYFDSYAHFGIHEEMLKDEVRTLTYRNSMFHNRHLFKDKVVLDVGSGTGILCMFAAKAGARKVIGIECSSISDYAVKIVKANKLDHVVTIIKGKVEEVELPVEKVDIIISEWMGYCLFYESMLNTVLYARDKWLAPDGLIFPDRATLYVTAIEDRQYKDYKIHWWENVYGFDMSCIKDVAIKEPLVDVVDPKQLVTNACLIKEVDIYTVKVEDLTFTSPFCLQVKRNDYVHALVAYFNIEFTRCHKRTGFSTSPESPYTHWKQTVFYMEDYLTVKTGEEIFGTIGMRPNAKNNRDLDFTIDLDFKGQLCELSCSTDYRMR

[10] = target: T4, Histone-arginine methyltransferase CARM1; experiment: Binding affinity to human PRMT4 assessed as inhibition constant using (3H) methylated biotin labelled peptide as substrate in presence of 3H-SAM by scintillation proximity assay
[11] = target: T7, Protein arginine N-methyltransferase 7 (Homo sapiens) (UniProt Q9NVM4); experiment: Inhibition of human PRMT7 using (3H) methylated biotin labelled peptide as substrate in presence of 3H-SAM by scintillation proximity assay
T7 sequence (whole entry): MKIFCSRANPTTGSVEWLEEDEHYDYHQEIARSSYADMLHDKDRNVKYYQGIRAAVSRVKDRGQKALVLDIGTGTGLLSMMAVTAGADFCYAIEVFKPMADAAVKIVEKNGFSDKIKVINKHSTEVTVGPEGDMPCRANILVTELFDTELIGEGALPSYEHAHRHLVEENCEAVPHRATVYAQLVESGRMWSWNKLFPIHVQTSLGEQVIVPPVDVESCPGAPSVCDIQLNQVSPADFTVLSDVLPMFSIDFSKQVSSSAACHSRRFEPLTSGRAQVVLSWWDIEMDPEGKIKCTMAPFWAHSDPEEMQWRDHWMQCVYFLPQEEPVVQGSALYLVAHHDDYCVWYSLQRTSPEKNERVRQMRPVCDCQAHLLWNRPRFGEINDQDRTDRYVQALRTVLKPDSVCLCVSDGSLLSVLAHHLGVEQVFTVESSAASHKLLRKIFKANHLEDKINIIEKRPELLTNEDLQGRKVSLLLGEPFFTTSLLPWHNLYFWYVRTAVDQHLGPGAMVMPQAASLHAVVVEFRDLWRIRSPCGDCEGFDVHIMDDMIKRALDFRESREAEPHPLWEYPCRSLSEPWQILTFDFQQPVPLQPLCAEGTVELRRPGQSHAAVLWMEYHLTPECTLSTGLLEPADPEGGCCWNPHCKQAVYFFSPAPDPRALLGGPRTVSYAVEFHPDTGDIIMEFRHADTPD
In short: as §2, with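 “IC50. A lower enzyme level (5 nM) is used for some potent compounds.” for “IC50.”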

[12] = target: T3, Protein arginine N-methyltransferase 6; experiment: Binding affinity to human PRMT6 assessed as inhibition constant using (3H) methylated biotin labelled peptide as substrate in presence of 3H-SAM by scintillation proximity assay
In short: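 Scintillation proximity assay with 3H-SAM as methyl donor, topped up with unlabelled SAM when needed. The methylated biotinylated peptide was captured on streptavidin/scintillant-coated plates and counted as cpm. IC50 came from compound titration at Km concentrations of both peptide substrate and SAM, in triplicate, reported as mean ± SD. Ki was calculated from IC50.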
Target sequence in this assay (Q96LA8 whole entry): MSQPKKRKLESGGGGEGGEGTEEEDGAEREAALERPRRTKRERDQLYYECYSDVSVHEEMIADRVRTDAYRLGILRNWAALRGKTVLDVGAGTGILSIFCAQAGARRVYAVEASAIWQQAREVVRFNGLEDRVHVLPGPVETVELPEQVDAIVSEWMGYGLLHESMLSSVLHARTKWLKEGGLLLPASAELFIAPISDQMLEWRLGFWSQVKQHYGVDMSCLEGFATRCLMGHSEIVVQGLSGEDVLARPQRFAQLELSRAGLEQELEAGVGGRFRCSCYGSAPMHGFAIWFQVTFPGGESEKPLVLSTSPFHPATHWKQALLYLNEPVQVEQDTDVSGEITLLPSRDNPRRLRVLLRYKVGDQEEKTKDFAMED

[13] = target: T2, Protein arginine N-methyltransferase 3; experiment: Binding affinity to human PRMT3 assessed as inhibition constant using (3H) methylated biotin labelled peptide as substrate in presence of 3H-SAM by scintillation proximity assay
Target sequence in this assay (O60678 whole entry): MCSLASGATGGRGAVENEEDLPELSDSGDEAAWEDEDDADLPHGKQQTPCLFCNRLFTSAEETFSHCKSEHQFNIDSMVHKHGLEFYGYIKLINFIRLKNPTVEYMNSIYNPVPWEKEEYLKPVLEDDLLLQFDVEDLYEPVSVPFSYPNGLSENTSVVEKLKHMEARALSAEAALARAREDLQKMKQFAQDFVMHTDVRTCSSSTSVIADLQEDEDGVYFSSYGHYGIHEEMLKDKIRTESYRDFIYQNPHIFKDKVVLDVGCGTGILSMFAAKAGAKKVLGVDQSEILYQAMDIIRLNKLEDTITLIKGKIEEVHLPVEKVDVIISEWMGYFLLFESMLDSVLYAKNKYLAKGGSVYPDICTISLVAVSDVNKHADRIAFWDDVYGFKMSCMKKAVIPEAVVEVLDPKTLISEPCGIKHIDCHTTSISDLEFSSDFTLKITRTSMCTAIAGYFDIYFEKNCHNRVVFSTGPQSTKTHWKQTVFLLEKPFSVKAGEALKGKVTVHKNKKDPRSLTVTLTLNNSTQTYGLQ

[14] = target: T1, Protein arginine N-methyltransferase 1; experiment: Inhibition of PRMT1 in human MCF7 cells assessed as decrease in H4R3me2a level incubated for 48 hrs by Western blotting analysis; format: cell-based
Target sequence in this assay (Q99873 whole entry, looked up): as the sequence (Q99873 whole entry) above

[15] = target: T8, Histone-arginine methyltransferase CARM1 (Homo sapiens) (UniProt Q86X55); experiment: as §1; in short: as §2
T8 sequence (whole entry): T4 sequence (Q86X55 whole entry)

[16] = target: Staphylococcal nuclease domain-containing protein 1 (Homo sapiens) (UniProt Q7KZF4)
[17] = target: E3 ubiquitin-protein ligase UHRF1 (Homo sapiens) (UniProt Q96T88)
[18] = target: WD repeat-containing protein 5 (Homo sapiens) (UniProt P61964)
[19] = system: HEK293; conditions: Homo sapiens, dose 333.0 nM, time 20.0 hrs
[20] = target: T3, Protein arginine N-methyltransferase 6; experiment: Inhibition of human PRMT6 using (3H) methylated biotin labelled peptide as substrate incubated for 30 mins in presence of 3H-SAM by scintillation proximity assay
Target sequence in this assay (Q96LA8 whole entry): as the sequence (Q96LA8 whole entry) above

[21] = system: HEK293; experiment: Cytotoxicity in human HEK293 cells assessed as inhibition of cell growth at 1 uM incubated for 4 days by phase contrast cell imaging analysis; format: toxicity, cell-based; conditions: hek293, 96 h, time 4 day
[22] = system: MCF7; experiment: Antiproliferative activity against human MCF7 cells assessed as decrease in cell number at 0.1 uM incubated for 10 days by vybrant dye cycle green/ Enzo-nuclear-ID red staining based live cell imaging analysis relative to control; format: functional; design: scale not given: the % may be the effect or the level left; conditions: time 10 day
[23] = target: Tudor domain-containing protein 3 (Homo sapiens) (UniProt Q9H7E2)
[24] = system: HEK293; conditions: Homo sapiens, dose 1000.0 nM, time 20.0 hrs
[25] = target: T3, Protein arginine N-methyltransferase 6; experiment: Inhibition of human PRMT6 assessed as inhibition constant in presence of cofactor SAM
Target sequence in this assay (Q96LA8 whole entry): as above

[26] = target: Peregrin (Homo sapiens) (UniProt P55201)
[27] = target: T5, Protein arginine N-methyltransferase 8; experiment: Inhibition of human PRMT8 assessed as inhibition constant in presence of cofactor SAM
Target sequence in this assay (Q9NR22 whole entry): as the sequence (Q9NR22 whole entry) above

[28] = target: Polycomb protein EED (Homo sapiens) (UniProt O75530)
[29] = target: T4, Histone-arginine methyltransferase CARM1; experiment: Inhibition of human PRMT4 assessed as inhibition constant using peptide as substrate
[30] = target: T3, Protein arginine N-methyltransferase 6; experiment: Inhibition of human PRMT6 assessed as inhibition constant using peptide as substrate
Target sequence in this assay (Q96LA8 whole entry): as the sequence (Q96LA8 whole entry) above

[31] = target: T4, Histone-arginine methyltransferase CARM1; experiment: Inhibition of human PRMT4 assessed as inhibition constant in presence of cofactor SAM
[32] = target: T5, Protein arginine N-methyltransferase 8; experiment: Inhibition of human PRMT8 assessed as inhibition constant using peptide as substrate
Target sequence in this assay (Q9NR22 whole entry): as the sequence (Q9NR22 whole entry) above

[33] = target: RNA-binding protein FXR1 (Homo sapiens) (UniProt P51114)
[34] = target: AT-rich interactive domain-containing protein 4A (Homo sapiens) (UniProt P29374)
[35] = target: Growth/differentiation factor 2 (Homo sapiens) (UniProt Q9UK05)
[36] = system: HFF; experiment: Cytotoxicity in human HFF cells assessed as cell confluency at <=1 uM incubated for 96 hrs by phase contrast cell imaging analysis; format: toxicity, cell-based

Sequence of Protein arginine N-methyltransferase 5 (Homo sapiens) (O14744 whole entry): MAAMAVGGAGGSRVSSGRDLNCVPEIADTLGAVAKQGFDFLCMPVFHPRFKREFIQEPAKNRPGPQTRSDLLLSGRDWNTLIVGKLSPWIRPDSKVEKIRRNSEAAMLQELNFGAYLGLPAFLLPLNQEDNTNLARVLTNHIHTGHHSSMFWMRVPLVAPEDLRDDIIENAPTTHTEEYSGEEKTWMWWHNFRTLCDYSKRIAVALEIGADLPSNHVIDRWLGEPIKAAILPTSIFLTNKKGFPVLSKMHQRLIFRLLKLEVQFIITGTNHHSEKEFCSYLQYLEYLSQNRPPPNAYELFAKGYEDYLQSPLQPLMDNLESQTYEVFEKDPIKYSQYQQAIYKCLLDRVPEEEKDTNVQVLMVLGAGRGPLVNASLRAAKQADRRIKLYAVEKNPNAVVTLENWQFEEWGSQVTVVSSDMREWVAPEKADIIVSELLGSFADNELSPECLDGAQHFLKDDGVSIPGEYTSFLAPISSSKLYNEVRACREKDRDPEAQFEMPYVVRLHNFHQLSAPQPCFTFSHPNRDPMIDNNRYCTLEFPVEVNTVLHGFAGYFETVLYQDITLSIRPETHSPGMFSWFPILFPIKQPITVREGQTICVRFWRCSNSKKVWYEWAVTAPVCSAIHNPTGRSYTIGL
Sequence of Polycomb protein EED (Homo sapiens) (O75530 2-441 limits assumed): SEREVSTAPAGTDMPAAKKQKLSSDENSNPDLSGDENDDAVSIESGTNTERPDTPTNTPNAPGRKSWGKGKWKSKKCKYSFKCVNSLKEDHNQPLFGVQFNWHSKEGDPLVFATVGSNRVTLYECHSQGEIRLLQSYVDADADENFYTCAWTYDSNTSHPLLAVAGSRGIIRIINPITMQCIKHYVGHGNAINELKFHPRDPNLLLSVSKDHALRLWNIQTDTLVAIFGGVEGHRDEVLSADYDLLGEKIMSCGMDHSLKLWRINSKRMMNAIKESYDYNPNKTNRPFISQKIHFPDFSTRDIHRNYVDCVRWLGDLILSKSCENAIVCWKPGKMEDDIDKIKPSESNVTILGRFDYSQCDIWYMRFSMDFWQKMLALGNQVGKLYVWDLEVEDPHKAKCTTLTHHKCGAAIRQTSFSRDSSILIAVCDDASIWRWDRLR
Sequence of Peregrin (Homo sapiens) (P55201 whole entry): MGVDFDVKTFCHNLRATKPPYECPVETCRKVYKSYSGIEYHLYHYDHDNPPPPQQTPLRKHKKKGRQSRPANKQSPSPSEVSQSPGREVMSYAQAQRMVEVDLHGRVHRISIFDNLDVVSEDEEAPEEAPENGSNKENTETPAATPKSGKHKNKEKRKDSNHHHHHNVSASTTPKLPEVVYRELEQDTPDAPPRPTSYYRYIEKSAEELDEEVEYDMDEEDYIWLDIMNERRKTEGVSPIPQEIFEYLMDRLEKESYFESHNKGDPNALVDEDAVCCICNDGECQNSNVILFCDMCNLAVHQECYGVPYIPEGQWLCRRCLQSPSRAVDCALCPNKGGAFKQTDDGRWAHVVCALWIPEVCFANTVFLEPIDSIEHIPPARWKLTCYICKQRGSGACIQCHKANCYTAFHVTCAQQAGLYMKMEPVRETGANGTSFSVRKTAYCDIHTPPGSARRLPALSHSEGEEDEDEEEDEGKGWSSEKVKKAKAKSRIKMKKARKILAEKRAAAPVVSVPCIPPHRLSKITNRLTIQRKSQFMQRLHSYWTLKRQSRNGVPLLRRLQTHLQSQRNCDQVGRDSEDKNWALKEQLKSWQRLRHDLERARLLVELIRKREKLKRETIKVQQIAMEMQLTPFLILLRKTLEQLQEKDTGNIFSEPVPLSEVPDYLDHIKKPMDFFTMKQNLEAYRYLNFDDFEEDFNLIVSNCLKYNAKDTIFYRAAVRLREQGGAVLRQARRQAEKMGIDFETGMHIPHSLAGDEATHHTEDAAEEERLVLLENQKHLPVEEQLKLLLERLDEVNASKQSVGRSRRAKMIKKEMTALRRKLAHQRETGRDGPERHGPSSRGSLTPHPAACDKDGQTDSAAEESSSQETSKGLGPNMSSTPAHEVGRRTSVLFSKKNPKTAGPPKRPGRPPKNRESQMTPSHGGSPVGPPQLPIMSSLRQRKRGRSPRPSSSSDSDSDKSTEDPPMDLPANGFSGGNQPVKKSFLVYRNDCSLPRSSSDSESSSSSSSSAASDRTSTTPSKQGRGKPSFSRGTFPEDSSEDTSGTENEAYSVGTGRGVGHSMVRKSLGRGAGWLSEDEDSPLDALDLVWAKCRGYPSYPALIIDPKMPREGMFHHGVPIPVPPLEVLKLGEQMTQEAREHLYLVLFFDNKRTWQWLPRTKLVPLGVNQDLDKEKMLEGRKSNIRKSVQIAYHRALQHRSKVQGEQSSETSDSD
Sequence of RNA-binding protein FXR1 (Homo sapiens) (P51114 whole entry, the tested form may be a part): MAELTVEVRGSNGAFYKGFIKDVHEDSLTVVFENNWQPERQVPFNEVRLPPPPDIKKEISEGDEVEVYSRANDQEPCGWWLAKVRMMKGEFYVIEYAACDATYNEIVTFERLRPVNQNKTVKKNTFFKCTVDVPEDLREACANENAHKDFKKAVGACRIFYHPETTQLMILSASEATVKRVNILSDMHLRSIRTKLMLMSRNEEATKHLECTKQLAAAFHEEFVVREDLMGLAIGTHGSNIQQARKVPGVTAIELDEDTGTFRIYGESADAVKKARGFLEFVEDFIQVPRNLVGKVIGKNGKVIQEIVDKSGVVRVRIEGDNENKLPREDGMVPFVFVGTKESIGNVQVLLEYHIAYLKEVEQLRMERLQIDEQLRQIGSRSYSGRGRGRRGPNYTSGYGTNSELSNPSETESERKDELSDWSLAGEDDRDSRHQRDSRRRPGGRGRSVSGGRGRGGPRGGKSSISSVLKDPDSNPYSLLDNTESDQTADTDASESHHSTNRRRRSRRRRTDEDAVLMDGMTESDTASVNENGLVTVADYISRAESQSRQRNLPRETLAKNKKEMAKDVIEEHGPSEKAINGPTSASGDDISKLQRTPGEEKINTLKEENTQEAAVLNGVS

inhibition [1]: inactive
inhibition [14]: inactive
inhibition [2]: inactive
inhibition [3]: inactive
inhibition [15]: inactive
inhibition [6]: inactive
inhibition [7]: inactive
inhibition [8]: inactive
inhibition [11]: inactive
Structure (SMILES): CC(C)Oc1ccc(-c2c[nH]cc2C(=O)N(C)CCN)cc1

inhibition [1]: inactive
inhibition [14]: inactive
inhibition [2]: inactive
inhibition [3]: inactive
inhibition [15]: inactive
inhibition [6]: inactive
inhibition [7]: inactive
inhibition [8]: inactive
inhibition [11]: inactive
Structure (SMILES): CC(C)Oc1ccc(-c2c[nH]cc2CN(C)CCO)cc1

inhibition [1]: inactive
inhibition [14]: inactive
inhibition [2]: inactive
inhibition [3]: inactive
inhibition [15]: inactive
inhibition [6]: inactive
inhibition [7]: inactive
inhibition [8]: inactive
inhibition [11]: inactive
Structure (SMILES): CC(C)Oc1ccc(-c2c[nH]cc2CN(C)CC(N)=O)cc1

More lines, now with the values behind:

Structure (SMILES): CN(CCN)Cc1n[nH]nc1-c1cccc(C(F)(F)F)c1
pIC50 [1]: < 4.70
pIC50 [2]: < 4.00
pIC50 [3]: 6.64
pIC50 [4]: < 4.12
pKi [5]: 5.82
pIC50 [6]: 5.52
inhibition [7]: inactive
inhibition [8]: inactive
pKi [9]: < 5.00
pKi [10]: < 4.43
inhibition [11]: inactive
pKi [12]: 6.96
pKi [13]: < 4.30

Structure (SMILES): CN(CCN)Cc1c[nH]cc1-c1cccc(C(F)(F)F)c1
pIC50 [3]: 8.05
pKi [5]: 7.77
pIC50 [6]: 7.38
inhibition [7]: inactive
inhibition [8]: inactive
inhibition [11]: inactive
pKi [12]: 8.52

Structure (SMILES): CC(C)Oc1ccc(-c2c[nH]cc2CN(C)CCN)cc1
deltaTm [16]: inactive
ΔTm [17]: -1.5 °C
ΔTm [18]: -1.3 °C
inhibition [19]: Active
IC50 [20]: Not Active
Activity [21]: Toxic
Activity [22]: 30%
deltaTm [23]: inactive
inhibition [24]: Active
IC50 [25]: Not Active
pIC50 [4]: 7.08
pKi [5]: 8.89
pIC50 [6]: 8.30
ΔTm [26]: -0.3 °C
IC50 [27]: Not Active
deltaTm [28]: inactive
IC50 [29]: Not Active
IC50 [30]: Not Active
IC50 [31]: Not Active
IC50 [32]: Not Active
pKi [10]: 7.64
deltaTm [33]: inactive
deltaTm [34]: inactive
ΔTm [35]: -3 °C
Activity [36]: Non-Toxic
